Insulin prom act: TRM-6 insulin promoter activation; TRM-6 cells, insulin promoter eGFP reporter, imaging; plate-scaled: unstimulated 0, stimulated control 100; activation, % at 2 µM; 130,000 tested, 0.81% active;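 active = activation at 2 µM above a set limit, confirmed on inspection of the cell images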;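 also: share of cells whose green reporter signal exceeds an intensity cutoff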
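System: human fetal islet-derived TRM-6 cells with tamoxifen-inducible insulin promoter–eGFP reporter; input: seeding density of 1,000 cells per well; buffer or medium: Low-glucose (5.5 mM) medium with tamoxifen; incubation: compound exposure 48 h, 37 °C; measured by: high-content imaging of fixed cells with Hoechst nuclear stain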
Starred values were filed as active, the others as inactive. This is one part of a sample in which hits are shown more often than they occur.

What do the screens show for `O=C(NC1CCCCC1)C(c1cccs1)N(C(=O)c1ccccn1)c1ccccc1` (stereo unspecified)?
Insulin prom act: 179.3

Results for Cc1ccccc1Nc1ncccc1C(=O)N1CCOCC1 ?
Insulin prom act: 0.0

How did COc1cc2c(cc1NC(=O)Nc1ccccc1)oc1ccccc12 do in these assays?
Insulin prom act: -6.9

How did O=C(NCc1ccccn1)c1c(Cl)cccc1Cl do in these assays?
Insulin prom act: -7.1

What do the screens show for `O=c1[nH]c(CN2CCN(Cc3ccc4c(c3)OCO4)CC2)nc2ccccc12`?
Insulin prom act: 2.8

Results for CCOC(=O)C1CCCN(CCC(=O)Nc2cccc(C)c2)C1 (stereo unspecified) ?
Insulin prom act: 7.1

What do the screens show for `Cc1ccc(CC2S/C(=N/c3ccccn3)NC2=O)cc1` (stereo unspecified)?
Insulin prom act: 0.0

How did Cc1cc(C)cc(OCC(=O)Nc2nonc2NC(=O)COc2cc(C)cc(C)c2)c1 do in these assays?
Insulin prom act: -5.6

How did Cc1ccc(N=Nc2ccc(O)c3ncccc23)cc1 do in these assays?
Insulin prom act: 123.1

What do the screens show for `Cc1ccc2c(c1)c1c(n2CC(O)Cn2nc(C)c(Br)c2C)CCCC1` (stereo unspecified)?
Insulin prom act: 83.3*

What do the screens show for `Cc1cc(C(=O)NC(C)Cc2ccccc2)cc(C)c1[N+](=O)[O-]` (stereo unspecified)?
Insulin prom act: 7.1

How did O=C(C1CCCCC1)N(Cc1ccccc1)c1ccccn1 do in these assays?
Insulin prom act: 238.5

What do the screens show for `Cc1cc2c(cc1C)NC(CC(=O)NCc1ccccc1)C(=O)N2` (stereo unspecified)?
Insulin prom act: 106.3

How did Cc1ncsc1CCOC(=O)C1C2CC3CC(C2)CC1C3 (stereo unspecified) do in these assays?
Insulin prom act: 1.6

What do the screens show for `NC(=O)C1CCN(C(=O)/C=C/c2ccco2)CC1`?
Insulin prom act: 0.0

What do the screens show for `Cc1cc(C)c(NC(=O)CN2C(=O)NC3(CCCCC3)C2=O)c(C)c1`?
Insulin prom act: -6.5

Results for CC(C)Cc1nnc(NC(=O)CSc2nc(O)c(-c3ccccc3)c(=O)[nH]2)s1 ?
Insulin prom act: -8.1

What do the screens show for `CCN(CC)CCNC(=O)C(=O)NCC1OCCN1S(=O)(=O)c1ccc2c(c1)OCCO2` (stereo unspecified)?
Insulin prom act: -9.1

How did CCCCNC(=O)COC(=O)c1ccc(NC(C)=O)cc1 do in these assays?
Insulin prom act: 5.6

What do the screens show for `Nc1ccc2c(c1)C(=O)C(=O)c1ccccc1-2`?
Insulin prom act: 239.0*

Results for S=c1[nH]c(-c2ccc(Br)cc2)cn1CCc1ccccc1 ?
Insulin prom act: 0.0

What do the screens show for `Cc1ccc(SC(C)C(=O)Nc2ccccc2C(=O)N2CCOCC2)cc1` (stereo unspecified)?
Insulin prom act: 82.9*

What do the screens show for `CCN(CC(=O)NCCc1ccccc1)S(=O)(=O)c1ccc(Br)cc1`?
Insulin prom act: 4.2

Results for COc1cccc(/C=N/NC(=O)CO/N=C(\C)c2cccs2)c1OC ?
Insulin prom act: 85.7*

How did COc1cc(CC(CC(=O)O)CC(C)OCc2ccccc2)cc(OC)c1 (stereo unspecified) do in these assays?
Insulin prom act: 3.8

How did CCn1c(Cc2ccccc2)nnc1SCC(=O)Nc1ccc(OC)cc1 do in these assays?
Insulin prom act: 6.7

Results for CCOc1ccc2c(c1)/C(=C(\C(Cl)=C(Cl)Cl)[N+](=O)[O-])N2 ?
Insulin prom act: 376.5*

What do the screens show for `C/C(CC(=O)NCc1ccc(F)cc1)=N\NC(N)=S`?
Insulin prom act: 0.0

What do the screens show for `Cc1ccccc1C(=O)Nc1ccccc1-n1cccc1`?
Insulin prom act: 1.4

Results for Cc1ccccc1NC(=S)N(CCc1c(C)[nH]c2ccc(F)cc12)Cc1cccnc1 ?
Insulin prom act: 0.0

Results for CCOc1ccc(-c2nc(CSCC(=O)NC3CCCc4ccccc43)c(C)o2)cc1 (stereo unspecified) ?
Insulin prom act: 2.8

How did COc1ccc(S(=O)(=O)N(C)CC(=O)N2CCOCC2)cc1 do in these assays?
Insulin prom act: -7.0

What do the screens show for `Cc1cc(Nc2ccccc2C(=O)O)nc2nc3ccccc3c(=O)n12`?
Insulin prom act: 146.2*

Results for Cc1nnc(NC(=O)CSc2nnc(C)n2Cc2ccccc2)s1 ?
Insulin prom act: 0.0

What do the screens show for `O=C(NCc1cccnc1)C(=O)NCC1OCCN1S(=O)(=O)c1ccccc1` (stereo unspecified)?
Insulin prom act: 7.3

What do the screens show for `COc1ccccc1C(=O)NNC(=O)c1sccc1-n1cccc1`?
Insulin prom act: 138.5

Results for COc1ccc(OC)c2sc(N(CCN(C)C)C(=O)c3cc(Cl)sc3Cl)nc12 ?
Insulin prom act: 283.3*

What do the screens show for `O=C(CCC(=O)N1CCc2ccccc21)N1CCc2ccccc21`?
Insulin prom act: 569.2*

Results for COC(=O)c1c(CSc2ccc(C)c(C)c2)noc1C(=O)NCc1ccc(OC)cc1 ?
Insulin prom act: 8.9

How did COc1ccc(/C=N/NC(=O)c2ccc(Br)o2)cc1Cn1cc([N+](=O)[O-])cn1 do in these assays?
Insulin prom act: 0.0

Results for O=C(OCc1cnc(Cl)s1)c1cccc(Cl)c1Cl ?
Insulin prom act: 2.3

How did Cc1ccc2c(Cl)c(C(=O)Nc3cccnc3)sc2c1 do in these assays?
Insulin prom act: 0.0

What do the screens show for `COCc1cc(C)nc(N2CCc3ccccc32)c1C#N`?
Insulin prom act: 0.0

How did COc1ccc(N(CC(=O)Nc2ccccc2SC)S(C)(=O)=O)cc1OC do in these assays?
Insulin prom act: 614.3*

Results for Cc1ccc(S(=O)(=O)Oc2ccccc2/C=N/NC(N)=S)cc1 ?
Insulin prom act: 102.7*

What do the screens show for `O=C(Nc1ncc2c(n1)CC(c1ccco1)CC2=O)c1ccccc1` (stereo unspecified)?
Insulin prom act: 6.7

How did C=CCNC(=O)COc1ccc(N(C)S(=O)(=O)c2ccc(NC(C)=O)cc2)cc1 do in these assays?
Insulin prom act: 5.6

Results for Cc1c(Cl)cccc1NC(=O)CSCC(N)=O ?
Insulin prom act: 207.7

Results for CNc1nc(N/N=C/c2ccc([N+](=O)[O-])cc2)nc(Nc2ccccc2)n1 ?
Insulin prom act: 0.0

What do the screens show for `CC(C)Cc1nc2ccccc2n1CCc1ccccc1`?
Insulin prom act: 0.0

Results for CC(C)c1nc(-c2ccccc2)c(-c2ccccc2)[nH]1 ?
Insulin prom act: -87.0

Results for CC(=O)NC(=S)Nc1ccc(S(=O)(=O)Nc2nc(C)cc(C)n2)cc1 ?
Insulin prom act: 0.0

What do the screens show for `COc1ccccc1C(=O)N/N=C(\C)c1ccc(NC(=O)C2CC2)cc1`?
Insulin prom act: 0.0

What do the screens show for `COc1ccccc1NC(=O)CNS(=O)(=O)c1ccccc1`?
Insulin prom act: 377.8

What do the screens show for `COc1ccc(N2C(=O)CC(Nc3cccc(C(C)=O)c3)C2=O)cc1OC` (stereo unspecified)?
Insulin prom act: 1.4

Results for COc1ccc2nc(NC(=O)c3cccnc3SC)sc2c1 ?
Insulin prom act: 0.0

Results for COc1ccc([N+](=O)[O-])cc1NC(=O)CSc1nc(C)c(C)c(C)n1 ?
Insulin prom act: -3.4

How did CCOCCCNC(=O)CN1C(=O)/C(=C/c2ccccc2)Sc2ccccc21 do in these assays?
Insulin prom act: 313.3*

What do the screens show for `CC(c1ccccc1)N(NC(=O)C(O)(c1ccccc1)c1ccccc1)C(=O)c1ccccc1` (stereo unspecified)?
Insulin prom act: 162.1

How did O=C(COC(=O)c1c(Cl)ccc(Cl)c1Cl)NC(=O)NCc1ccccc1 do in these assays?
Insulin prom act: 5.3

What do the screens show for `CC1=CC(C)(C)N(C(=O)C(C)N2C(=O)c3ccccc3C2=O)c2ccc(C)cc21` (stereo unspecified)?
Insulin prom act: -9.7

What do the screens show for `CC(C)(C)OC(=O)N1CCCC1C(=O)NCCc1ccccc1` (stereo unspecified)?
Insulin prom act: 9.1
